According to ChEMBL document CHEMBL3271984, “Antifungal activity of 4-substituted crotonic acid esters” (1976):
≈ marks a conversion by molar mass, not a printed value. Calls of active or inactive are those of the source. The calls are words filed in the database; no cut-off is given here.

How the values were obtained:
[1] = system: Candida albicans; assay: Antifungal activity against Candida albicans ATCC 10231 assessed as growth inhibition at pH 7 incubated for 20 hrs in presence of 10% beef serum; assay type: functional; conditions: for MIC: ATCC 10231, 20 h, read-out: MIC100
How it was run: (§1)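 Agar dilution in Sabouraud dextrose agar at pH 5.6 or 7.0, with or without 10% beef serum. C. albicans and M. mucedo were incubated 20 h at 37°; A. niger and T. mentagrophytes 5 days at 28°. The value is the minimal µg/ml giving 100% inhibition. Steps were 1 µg/ml up to 10, 2 up to 20, then 10 up to 100 µg/ml maximum.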

[2] = system: Candida albicans; assay: Antifungal activity against Candida albicans ATCC 10231 assessed as growth inhibition at pH 5.6 incubated for 20 hrs in absence of 10% beef serum; assay type: functional; conditions: for MIC: ATCC 10231, 20 h, read-out: MIC100; how it was run: as §1
[3] = system: Candida albicans; assay: Antifungal activity against Candida albicans ATCC 10231 assessed as growth inhibition at pH 5.6 incubated for 20 hrs in presence of 10% beef serum; assay type: functional; conditions: for MIC: ATCC 10231, 20 h, read-out: MIC100; how it was run: as §1
[4] = system: Candida albicans; assay: Antifungal activity against Candida albicans ATCC 10231 assessed as growth inhibition at pH 7 incubated for 20 hrs in absence of 10% beef serum; assay type: functional; conditions: for MIC: ATCC 10231, 20 h, read-out: MIC100; how it was run: as §1
[5] = system: Aspergillus niger; assay: Antifungal activity against Aspergillus niger ATCC 1004 assessed as growth inhibition at pH 5.6 incubated for 5 days in absence of 10% beef serum; assay type: functional; conditions: for MIC: ATCC 1004, 120 h, read-out: MIC100; how it was run: as §1
[6] = system: Aspergillus niger; assay: Antifungal activity against Aspergillus niger ATCC 1004 assessed as growth inhibition at pH 5.6 incubated for 5 days in presence of 10% beef serum; assay type: functional; conditions: for MIC: ATCC 1004, 120 h, read-out: MIC100; how it was run: as §1
[7] = system: Aspergillus niger; assay: Antifungal activity against Aspergillus niger ATCC 1004 assessed as growth inhibition at pH 7 incubated for 5 days in absence of 10% beef serum; assay type: functional; conditions: for MIC: ATCC 1004, 120 h, read-out: MIC100; how it was run: as §1
[8] = system: Aspergillus niger; assay: Antifungal activity against Aspergillus niger ATCC 1004 assessed as growth inhibition at pH 7 incubated for 5 days in presence of 10% beef serum; assay type: functional; conditions: for MIC: ATCC 1004, 120 h, read-out: MIC100; how it was run: as §1
[9] = system: Mucor mucedo; assay: Antifungal activity against Mucor mucedo ATCC 7941 assessed as growth inhibition at pH 5.6 incubated for 20 hrs in absence of 10% beef serum; assay type: functional; conditions: for MIC: ATCC 7941, 20 h, read-out: MIC100; how it was run: as §1
[10] = system: Mucor mucedo; assay: Antifungal activity against Mucor mucedo ATCC 7941 assessed as growth inhibition at pH 5.6 incubated for 20 hrs in presence of 10% beef serum; assay type: functional; conditions: for MIC: ATCC 7941, 20 h, read-out: MIC100; how it was run: as §1
[11] = system: Mucor mucedo; assay: Antifungal activity against Mucor mucedo ATCC 7941 assessed as growth inhibition at pH 7 incubated for 20 hrs in absence of 10% beef serum; assay type: functional; conditions: for MIC: ATCC 7941, 20 h, read-out: MIC100; how it was run: as §1
[12] = system: Mucor mucedo; assay: Antifungal activity against Mucor mucedo ATCC 7941 assessed as growth inhibition at pH 7 incubated for 20 hrs in presence of 10% beef serum; assay type: functional; conditions: for MIC: ATCC 7941, 20 h, read-out: MIC100; how it was run: as §1
[13] = system: Trichophyton mentagrophytes; assay: Antifungal activity against Trichophyton mentagrophytes ATCC 9129 assessed as growth inhibition at pH 5.6 incubated for 5 days in absence of 10% beef serum; assay type: functional; conditions: for MIC: ATCC 9129, 120 h, read-out: MIC100; how it was run: as §1
[14] = system: Trichophyton mentagrophytes; assay: Antifungal activity against Trichophyton mentagrophytes ATCC 9129 assessed as growth inhibition at pH 5.6 incubated for 5 days in presence of 10% beef serum; assay type: functional; conditions: for MIC: ATCC 9129, 120 h, read-out: MIC100; how it was run: as §1
[15] = system: Trichophyton mentagrophytes; assay: Antifungal activity against Trichophyton mentagrophytes ATCC 9129 assessed as growth inhibition at pH 7 incubated for 5 days in absence of 10% beef serum; assay type: functional; conditions: for MIC: ATCC 9129, 120 h, read-out: MIC100; how it was run: as §1
[16] = system: Trichophyton mentagrophytes; assay: Antifungal activity against Trichophyton mentagrophytes ATCC 9129 assessed as growth inhibition at pH 7 incubated for 5 days in presence of 10% beef serum; assay type: functional; conditions: for MIC: ATCC 9129, 120 h, read-out: MIC100; how it was run: as §1
[17] = system: Candida albicans; assay: Antifungal activity against Candida albicans ATCC 10231 incubated for 20 hrs; assay type: functional, organism-based
[18] = system: Aspergillus niger; assay: Antifungal activity against Aspergillus niger ATCC 1004 incubated for 5 days; assay type: functional, organism-based
[19] = system: Mucor mucedo; assay: Antifungal activity against Mucor mucedo ATCC 7941 incubated for 20 hrs; assay type: functional, organism-based
[20] = system: Trichophyton mentagrophytes; assay: Antifungal activity against Trichophyton mentagrophytes ATCC 9129 incubated for 5 days; assay type: functional, organism-based

SMILES | MIC [1] [µg/mL] | MIC [2] [µg/mL] | MIC [3] [µg/mL] | MIC [4] [µg/mL] | MIC [5] [µg/mL] | MIC100 [6] | MIC [7] [µg/mL] | MIC100 [8] | MIC [9] [µg/mL] | MIC [10] [µg/mL] | MIC [11] [µg/mL] | MIC [12] [µg/mL] | MIC [13] [µg/mL] | MIC [14] [µg/mL] | MIC [15] [µg/mL] | MIC [16] [µg/mL] | MIC [6] [µg/mL] | MIC [8] [µg/mL] | also measured
CCCCCCOC(=O)/C=C/CBr | 90 | 20 (≈ 80.3 µM) | 70 | 20 (≈ 80.3 µM) | – | inactive | – | inactive | 14 (≈ 56.2 µM) | 40 | 16 (≈ 64.2 µM) | 50 | < 1 | 14 | 4 (≈ 16.1 µM) | 30 | – | – | MIC100 [5]: inactive; MIC100 [7]: inactive
C=CC(=O)OC | – | – | – | – | – | – | – | – | – | – | – | – | – | – | – | – | – | – | Activity [17]: inactive; Activity [18]: inactive; Activity [19]: inactive; Activity [20]: inactive
C/C=C/C(=O)OCCCC | – | – | – | – | – | – | – | – | – | – | – | – | – | – | – | – | – | – | Activity [17]: inactive; Activity [18]: inactive; Activity [19]: inactive; Activity [20]: inactive
CC1/C=C/C=C/C=C/C=C/C=C/C=C/C=C/C(OC2O[C@H](C)[C@@H](O)[C@H](N)[C@@H]2O)CC(O)C(C(=O)O)C(O)CC(=O)CC(O)CC(O)CC(O)CC(=O)CCCC(=O)CC(=O)OC1C(C)CC(C)C(O)CC(=O)c1ccc(N)cc1 (stereo partly specified) | 2 | < 1 | < 1 | < 1 | 2 (≈ 1.8 µM) | – | 5 (≈ 4.51 µM) | – | < 1 | < 1 | < 1 | < 1 | < 1 | < 1 | 3 (≈ 2.7 µM) | 9 | 5 | 7 | –
COC(=O)/C=C/CF | – | – | – | – | – | inactive | – | inactive | – | – | – | – | – | – | – | – | – | – | MIC100 [1]: inactive; MIC100 [2]: inactive; MIC100 [3]: inactive; MIC100 [4]: inactive; MIC100 [5]: inactive; MIC100 [7]: inactive; MIC100 [9]: inactive; MIC100 [10]: inactive; MIC100 [11]: inactive; MIC100 [12]: inactive; MIC100 [13]: inactive; MIC100 [14]: inactive; MIC100 [15]: inactive; MIC100 [16]: inactive
C/C=C/C(=O)OC | – | – | – | – | – | – | – | – | – | – | – | – | – | – | – | – | – | – | Activity [17]: inactive; Activity [18]: inactive; Activity [19]: inactive; Activity [20]: inactive

Now from value to molecule, other results behind:

MIC [1] [µg/mL] | MIC [2] [µg/mL] | MIC [3] [µg/mL] | MIC [4] [µg/mL] | MIC [5] [µg/mL] | MIC100 [6] | MIC [7] [µg/mL] | MIC100 [8] | MIC [9] [µg/mL] | MIC [10] [µg/mL] | MIC [11] [µg/mL] | MIC [12] [µg/mL] | MIC [13] [µg/mL] | MIC [14] [µg/mL] | MIC [15] [µg/mL] | MIC [16] [µg/mL] | MIC [6] [µg/mL] | MIC [8] [µg/mL] | SMILES | also measured
50 | 5 (≈ 17.7 µM) | 40 | 12 (≈ 42.5 µM) | 40 (≈ 142 µM) | inactive | 30 (≈ 106 µM) | inactive | 4 (≈ 14.2 µM) | 9 | 3 (≈ 10.6 µM) | 12 | < 1 | 4 | 2 (≈ 7.09 µM) | 10 | – | – | CCCCCOC(=O)/C=C/CI | –
20 | 10 (≈ 39.4 µM) | 16 | 12 (≈ 47.2 µM) | 30 (≈ 118 µM) | – | 30 (≈ 118 µM) | – | 2 (≈ 7.87 µM) | 5 | 3 (≈ 11.8 µM) | 6 | < 1 | 3 | 2 (≈ 7.87 µM) | 7 | 60 | 60 | CCCOC(=O)/C=C/CI | –
40 | 20 (≈ 104 µM) | 30 | 30 (≈ 155 µM) | 80 (≈ 414 µM) | – | 70 (≈ 363 µM) | – | 5 (≈ 25.9 µM) | 7 | 6 (≈ 31.1 µM) | 7 | < 1 | 2 | 2 (≈ 10.4 µM) | 4 | 90 | 80 | CCOC(=O)/C=C/CBr | –
30 | 10 (≈ 37.3 µM) | 20 | 12 (≈ 44.8 µM) | 30 (≈ 112 µM) | – | 20 (≈ 74.6 µM) | – | 2 (≈ 7.46 µM) | 5 | 4 (≈ 14.9 µM) | 7 | < 1 | 3 | < 1 | 7 | 70 | 70 | CCCCOC(=O)/C=C/CI | –
18 | 8 (≈ 33.3 µM) | 18 | 10 (≈ 41.7 µM) | 40 (≈ 167 µM) | – | 40 (≈ 167 µM) | – | < 1 | 4 | 3 (≈ 12.5 µM) | 5 | < 1 | 2 | 2 (≈ 8.33 µM) | 4 | 50 | 40 | CCOC(=O)/C=C/CI | –
90 | 16 (≈ 54 µM) | 80 | 30 (≈ 101 µM) | – | inactive | – | inactive | 14 (≈ 47.3 µM) | 40 | 14 (≈ 47.3 µM) | 50 | < 1 | 8 | 3 (≈ 10.1 µM) | 20 | – | – | CCCCCCOC(=O)/C=C/CI | MIC100 [5]: inactive; MIC100 [7]: inactive
